For four compounds, Activity and IC50 results are on record in ChEMBL document CHEMBL4765413, “Discovery of novel anti-angiogenesis agents. Part 11: Development of PROTACs based on active molecules with potency of promoting vascular normalization” (Eur J Med Chem, 2020).

Each structure is given as a SMILES string.

Data set [1] addresses von Hippel-Lindau disease tumor suppressor/Vascular endothelial growth factor receptor 2 (Homo sapiens) (UniProt P35968+P40337). The data set is described as follows: Protac activity at VHL/VEGFR2 in human EA.hy 926 cells assessed as induction of VEGFR2 degradation at 80 uM measured after 72 hrs by Western blot analysis relative to control. Format: cell-based. In outline: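 EA.hy926 cells were exposed to DMSO vehicle or test compound, then lysed in SDS sample buffer and normalized by BCA protein assay. Equal protein amounts were run on SDS-PAGE and transferred to PVDF. Membranes were blocked in 5% milk/TBS-Tween and probed with anti-VEGFR-2 (1:500), with GAPDH (1:10000) as loading control. Detection used HRP secondary and ECL, with densitometric quantification.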

The test system of the next data set is HEK293. Briefly: Cytotoxicity against HEK293 cells measured after 24 hrs by MTT assay. It is filed as cell-based. To be noted: human, hek293, 24 h. Background: Tetrazolium assays rely on reduction of a dye to a coloured formazan, in cell work by metabolically active cells.
The next data set has as its system EA.hy 926. Briefly: Antiangiogenic activity in human EA.hy 926 cells measured after 24 hrs by MTT assay. Conditions: EA.hy 926, 24 h.
Data set [2] addresses Vascular endothelial growth factor receptor 2 (Homo sapiens, UniProt P35968). The data set is described as follows: Inhibition of recombinant human N-terminal GST-tagged VEGFR2 (789 to end residues) expressed in baculovirus infected Sf9 insect cells using Poly (4:1 Glu, Tyr) as substrate incubated for 1 hr by ADP-Glo luminescent assay. In general terms: ADP-Glo first removes unused ATP, then detects ADP through luciferase.

Vascular endothelial growth factor receptor 2, sequence (P35968 whole entry): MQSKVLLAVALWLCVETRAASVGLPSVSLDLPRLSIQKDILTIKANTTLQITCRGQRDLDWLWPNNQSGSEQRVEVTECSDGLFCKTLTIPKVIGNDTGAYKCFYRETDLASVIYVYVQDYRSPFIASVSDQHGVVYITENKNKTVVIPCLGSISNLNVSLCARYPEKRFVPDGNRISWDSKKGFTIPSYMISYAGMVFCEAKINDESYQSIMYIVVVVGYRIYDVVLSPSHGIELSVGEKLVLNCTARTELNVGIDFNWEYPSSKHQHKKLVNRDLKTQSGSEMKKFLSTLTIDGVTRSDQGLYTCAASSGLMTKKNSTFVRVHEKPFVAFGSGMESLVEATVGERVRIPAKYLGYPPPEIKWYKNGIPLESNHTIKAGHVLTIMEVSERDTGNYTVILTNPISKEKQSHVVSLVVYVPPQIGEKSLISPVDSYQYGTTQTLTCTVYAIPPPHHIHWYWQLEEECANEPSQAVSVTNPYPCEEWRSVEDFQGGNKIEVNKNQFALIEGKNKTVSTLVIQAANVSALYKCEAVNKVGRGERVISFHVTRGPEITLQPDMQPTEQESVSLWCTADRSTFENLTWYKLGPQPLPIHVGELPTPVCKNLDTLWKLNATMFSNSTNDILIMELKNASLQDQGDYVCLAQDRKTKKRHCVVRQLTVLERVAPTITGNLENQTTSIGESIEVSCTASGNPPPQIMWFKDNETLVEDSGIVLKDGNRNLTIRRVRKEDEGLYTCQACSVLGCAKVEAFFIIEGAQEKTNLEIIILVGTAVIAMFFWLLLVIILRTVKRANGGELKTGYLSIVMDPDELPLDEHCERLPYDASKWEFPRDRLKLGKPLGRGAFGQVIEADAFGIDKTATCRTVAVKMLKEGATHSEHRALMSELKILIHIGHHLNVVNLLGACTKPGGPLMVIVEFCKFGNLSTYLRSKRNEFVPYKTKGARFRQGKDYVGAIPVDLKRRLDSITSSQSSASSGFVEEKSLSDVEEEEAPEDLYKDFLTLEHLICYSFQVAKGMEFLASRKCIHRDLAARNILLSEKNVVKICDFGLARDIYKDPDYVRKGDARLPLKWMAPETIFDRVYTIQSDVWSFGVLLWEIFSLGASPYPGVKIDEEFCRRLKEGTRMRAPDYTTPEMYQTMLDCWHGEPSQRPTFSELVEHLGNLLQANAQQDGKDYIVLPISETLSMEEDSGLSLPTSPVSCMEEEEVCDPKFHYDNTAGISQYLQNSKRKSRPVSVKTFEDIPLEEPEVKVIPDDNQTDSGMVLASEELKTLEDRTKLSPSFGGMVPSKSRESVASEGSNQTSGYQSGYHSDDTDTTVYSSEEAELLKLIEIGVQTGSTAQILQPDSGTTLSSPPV
von Hippel-Lindau disease tumor suppressor/Vascular endothelial growth factor receptor 2 (Homo sapiens), sequence (P35968 20-1356 limits assumed): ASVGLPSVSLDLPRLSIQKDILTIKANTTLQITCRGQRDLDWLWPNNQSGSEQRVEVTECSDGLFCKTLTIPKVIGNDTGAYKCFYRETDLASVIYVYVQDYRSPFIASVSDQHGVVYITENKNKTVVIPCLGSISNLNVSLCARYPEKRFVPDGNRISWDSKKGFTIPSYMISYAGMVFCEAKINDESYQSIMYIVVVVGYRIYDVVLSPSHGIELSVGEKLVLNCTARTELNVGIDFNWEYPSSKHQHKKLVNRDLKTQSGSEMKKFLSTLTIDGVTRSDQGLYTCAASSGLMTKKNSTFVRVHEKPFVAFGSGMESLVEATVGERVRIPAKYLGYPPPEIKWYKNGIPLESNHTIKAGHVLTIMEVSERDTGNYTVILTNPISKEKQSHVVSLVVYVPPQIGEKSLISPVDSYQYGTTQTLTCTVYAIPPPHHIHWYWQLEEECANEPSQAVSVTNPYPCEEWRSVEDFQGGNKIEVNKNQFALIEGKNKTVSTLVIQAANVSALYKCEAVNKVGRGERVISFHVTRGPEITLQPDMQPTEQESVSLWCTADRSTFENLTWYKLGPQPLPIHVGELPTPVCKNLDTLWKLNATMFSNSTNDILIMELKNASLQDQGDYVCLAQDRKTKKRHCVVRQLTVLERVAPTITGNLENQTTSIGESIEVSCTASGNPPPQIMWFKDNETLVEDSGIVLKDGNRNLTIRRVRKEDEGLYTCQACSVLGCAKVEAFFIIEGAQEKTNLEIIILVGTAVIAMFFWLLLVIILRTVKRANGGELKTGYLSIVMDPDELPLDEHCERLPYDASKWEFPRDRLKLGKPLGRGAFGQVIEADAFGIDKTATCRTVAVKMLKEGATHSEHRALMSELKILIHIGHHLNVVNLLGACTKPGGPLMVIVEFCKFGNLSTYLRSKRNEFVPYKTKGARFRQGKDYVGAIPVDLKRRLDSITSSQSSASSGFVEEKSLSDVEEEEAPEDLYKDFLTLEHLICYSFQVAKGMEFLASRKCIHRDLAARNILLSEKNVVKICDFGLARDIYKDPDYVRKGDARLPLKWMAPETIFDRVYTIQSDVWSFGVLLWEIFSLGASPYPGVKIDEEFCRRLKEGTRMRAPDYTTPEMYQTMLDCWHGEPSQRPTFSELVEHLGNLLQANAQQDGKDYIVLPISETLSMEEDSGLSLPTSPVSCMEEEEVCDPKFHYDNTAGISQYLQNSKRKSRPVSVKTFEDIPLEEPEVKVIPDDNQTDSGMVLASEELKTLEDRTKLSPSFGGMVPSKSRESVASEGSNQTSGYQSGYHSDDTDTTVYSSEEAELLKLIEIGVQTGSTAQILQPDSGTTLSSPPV
von Hippel-Lindau disease tumor suppressor/Vascular endothelial growth factor receptor 2 (Homo sapiens), sequence (P40337 whole entry partner): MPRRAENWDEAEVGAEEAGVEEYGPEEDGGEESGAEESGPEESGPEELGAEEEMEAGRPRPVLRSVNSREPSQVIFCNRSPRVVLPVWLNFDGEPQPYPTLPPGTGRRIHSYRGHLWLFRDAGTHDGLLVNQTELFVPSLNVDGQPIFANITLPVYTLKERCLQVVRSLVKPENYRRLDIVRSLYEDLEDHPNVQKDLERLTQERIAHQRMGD

For orientation: IC50 means the concentration that gives 50% inhibition. In the case of `Cc1ncsc1-c1ccc(CNC(=O)[C@@H]2C[C@@H](O)CN2C(=O)[C@@H](NC(=O)CCCCCCCCCCC(=O)n2nc(N)c3c(-c4cccc(NC(=O)Nc5cccc(C(C)C)c5)c4)cccc32)C(C)(C)C)cc1`, the Activity in data set [1] was 70%; in the data set on HEK293, “Non-Toxic”. The half-inhibitory concentration (IC50) with EA.hy 926 came out at 32.8 µM; in data set [2] it was 0.208 µM.
In the case of `Cc1ncsc1-c1ccc(CNC(=O)[C@@H]2C[C@@H](O)CN2C(=O)[C@@H](NC(=O)CCCCCCCCCCCCCCC(=O)n2nc(N)c3c(-c4cccc(NC(=O)Nc5cccc(C(C)C)c5)c4)cccc32)C(C)(C)C)cc1`, in the data set on HEK293, the Activity result is “Non-Toxic”. Further, the IC50 in the data set on EA.hy 926 is over 100 µM; in data set [2], over 1 µM.
For the compound `CC(C)c1cccc(NC(=O)Nc2cccc(-c3cccc4[nH]nc(N)c34)c2)c1`, in the data set on EA.hy 926, 51.6 µM corresponded to half-maximal inhibition (IC50).
Consider `Cc1ncsc1-c1ccc(CNC(=O)[C@@H]2C[C@@H](O)CN2C(=O)[C@@H](NC(=O)CCCCCC(=O)n2nc(N)c3c(-c4cccc(NC(=O)Nc5cccc(C(C)C)c5)c4)cccc32)C(C)(C)C)cc1`, for which the Activity result with HEK293 is “Non-Toxic”. In addition, the IC50 in the data set on EA.hy 926 is over 100 µM; in data set [2], over 1 µM.
